# Experimental data gathered from unrelated publications.
# Each line is one published result; the experiments were not run side by side.
Structure (SMILES),target or system,assay,system,conditions,quantity,result
CONC(=O)[C@H]1[C@@H](O)[C@@]2(O)c3c(OC)cc(OC)cc3O[C@@]2(c2ccc(OC)cc2)[C@@H]1c1ccccc1,MDA-MB-231,"cell growth or viability, SRB",,,IC50,0.0019 µM
CC(C)=CCOc1c2occc2cc2ccc(=O)oc12,MRC5,"cell growth or viability, MTT",,24 h,IC50,> 100 µM
CCCCCCCCCCCC(=O)NC(C)(C)C(=O)N1CCC[C@H]1C(=O)NC(C)(C)C(=O)NC(C)(C)C(=O)N1CCC[C@H]1C(=O)NC(C)(C)C(=O)NC(C)(C)C(=O)N1CCC[C@H]1C(=O)N[C@@H](C)C(=O)NC(C)(C)C(=O)NCCC(=O)N[C@@H](C)C(=O)NC(C)(C)C(=O)NC(C)(C)C(=O)NCCC(=O)NC(C)(C)C(=O)NC(C)(C)C(=O)NC(C)(C)C(=O)N[C@@H](C)C(=O)NCCC(=O)O,MDA-MB-231,"cell growth or viability, MTT",,24 h,IC50,1 µM
CC(C)[C@H](NC(=O)c1ccccc1NC(=O)c1ccccc1)C(=O)N[C@H](CO)C(C)C,MRC5,"cell growth or viability, MTT",,72 h,CC50,> 250 µM
C=C(C)[C@@H]1CC[C@]2(NCCN3CCS(=O)(=O)CC3)CC[C@]3(C)[C@H](CC[C@@H]4[C@@]5(C)CC=C(C6=CC[C@@](COc7ncccc7C#N)(C(=O)O)CC6)C(C)(C)[C@@H]5CC[C@]43C)[C@@H]12,,,"human, plasma","oral, 100 mg, 24 h, fed, tablet",concentration,408 ng/mL
CN(C)CCc1c[nH]c2ccccc12,,,"human, plasma","intravenous, 9 mg, 7 min, healthy volunteers, infusion",concentration,15.9 ng/mL
COc1ccc(C(=O)Nc2ccccc2C(=O)N[C@H](C(=O)N[C@H](CO)C(C)C)C(C)C)cc1,MRC5,"cell growth or viability, MTT",,72 h,CC50,> 250 µM
CC(=O)NC(CC(C)C)C(=O)NC(CC(C)C)C(=O)NC(Cc1ccc(O)cc1)C(N)=O (centres unmarked),"ABCB1 (Cricetulus griseus, UniProt P21448)","binding, fluorescence",,,Kd,28 µM
